Active and inactive are the calls of the source. The rule behind the calls is not given here.
Legend:
[1] = test system: NRK; experiment: Golgi-disturbing activity in golgi apparatus of rat NRK cells assessed as golgi fragmentation after 60 mins by Hoechst 3342 staining-based immunofluorescence microscopy; type: functional
Outline: (§1)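 NRK cells grown in alpha MEM with 10% FCS, 2 mM glutamine and 25 mM Hepes pH 7.4 on coated coverslips. Compound at 30 µM working concentration (DMSO vehicle control) for 60 min at 37 °C. Cells then immunostained for mannosidase II with Alexa 594 secondary and Hoechst for nuclei, and scored by fluorescence microscopy at 60×.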

[2] = Drug localization in golgi apparatus of rat NRK cells after 10 mins by immunofluorescence microscopy; type: ADME, cell-based
Outline: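 Live NRK cells incubated with fluorescent probe for 10 min and imaged for Golgi-like perinuclear staining. For colocalization, cells were mildly fixed (2% formaldehyde, 90 s), immunostained for mannosidase II, then given probe at 25 μM for 30 min before mounting. Coumarin read at excitation 370 nm, emission 460 nm.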

[3] = test system: NRK; experiment: Golgi-disturbing activity in golgi apparatus of rat NRK cells assessed as golgi vesiculation after 60 mins by Hoechst 3342 staining-based immunofluorescence microscopy; type: functional, cell-based; outline: as §1
[4] = test system: NRK; experiment: Golgi-disturbing activity in golgi apparatus of rat NRK cells assessed as reversible golgi fragmentation after 60 mins by Hoechst 3342 staining-based immunofluorescence microscopy; type: functional, cell-based
Outline: (§2)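 After 1 h compound exposure (30 µM, 37 °C), NRK cells were either fixed directly or washed four times with PBS and kept in fresh complete medium at 37 °C (90 min per methods) before mannosidase II/Hoechst immunofluorescence to judge recovery of Golgi structure.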

[5] = test system: NRK; experiment: Golgi-disturbing activity in golgi apparatus of rat NRK cells assessed as partial golgi vesiculation after 60 mins by Hoechst 3342 staining-based immunofluorescence microscopy; type: functional, cell-based; outline: as §1
[6] = test system: NRK; experiment: Golgi-disturbing activity in golgi apparatus of rat NRK cells assessed as golgi fragmentation measured after 60 mins following drug washout by Hoechst 3342 staining-based immunofluorescence microscopy; type: functional, cell-based
[7] = test system: NRK; experiment: Golgi-disturbing activity in golgi apparatus of rat NRK cells assessed as fusion of golgi membrane fusion with endoplasmic reticulum at 7 uM after 60 mins by Hoechst 3342 staining-based immunofluorescence microscopy; type: functional, cell-based
Outline: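 Agent applied for 60 min at 37 °C, with a DMSO control. Golgi read by immunofluorescence: rabbit mannosidase II primary, Alexa Fluor 594 secondary, Hoechst DNA stain, 60× fluorescence microscopy.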

[8] = test system: NRK; experiment: Golgi-disturbing activity in golgi apparatus of rat NRK cells assessed as golgi fragmentation after 60 mins by Hoechst 3342 staining-based immunofluorescence microscopy in presence of PKD inhibitor H89; type: functional, cell-based
Outline: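 NRK cells were pretreated with H-89 (20 µM) for 30 min, then incubated with compound for 1 h at 37 °C. Golgi was read by mannosidase II immunofluorescence with Hoechst counterstain.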

[9] = test system: NRK; experiment: Golgi-disturbing activity in golgi apparatus of rat NRK cells assessed as irreversible golgi fragmentation after 60 mins by Hoechst 3342 staining-based immunofluorescence microscopy; type: functional, cell-based; outline: as §2
[10] = test system: NRK; experiment: Golgi-disturbing activity in golgi apparatus of rat NRK cells assessed as complete golgi vesiculation without fusion with endoplasmic reticulum at 30 uM after 60 mins by Hoechst 3342 staining-based immunofluorescence microscopy; type: functional, cell-based; outline: as §1
[11] = test system: NRK; experiment: Golgi-disturbing activity in golgi apparatus of rat NRK cells assessed as reversible golgi vesiculation after 60 mins by Hoechst 3342 staining-based immunofluorescence microscopy; type: functional, cell-based; outline: as §2
[12] = test system: NRK; experiment: Golgi-disturbing activity in golgi apparatus of rat NRK cells assessed as transport of GFP-fused VSV G protein from fragmented golgi to plasma membrane after 60 mins by protein transport assay; type: functional, cell-based
Outline: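 After transfection with tsO45 VSV-G-GFP, NRK cells were held at 40 °C for 20 h, then at 20 °C for 2 h with cycloheximide to hold VSV-G in the Golgi. Cells were then incubated with compound (30 µM working) or DMSO and shifted to 32 °C for 1 h. Arrival at the plasma membrane was imaged by fluorescence microscopy.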

[13] = test system: NRK; experiment: Golgi-disturbing activity in golgi apparatus of rat NRK cells assessed as microtubule depolymerization-associated golgi fragmentation after 60 mins by Hoechst 3342 staining-based immunofluorescence microscopy
[14] = test system: NRK; experiment: Golgi-disturbing activity in golgi apparatus of rat NRK cells assessed as enhancement of nocodazole-induced golgi fragmentation after 60 mins by Hoechst 3342 staining-based immunofluorescence microscopy; type: functional, cell-based
Outline: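 NRK cells were pretreated with nocodazole (30 µM) for 60 min, then given compound for a further 60 min. Golgi was visualized by mannosidase II immunofluorescence with Hoechst nuclear stain.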

[15] = test system: NRK; experiment: Golgi-disturbing activity in golgi apparatus of rat NRK cells assessed as transport of GFP-fused VSV G protein from endoplasmic reticulum to golgi after 60 mins by protein transport assay; type: functional, cell-based
Outline: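 NRK cells were transfected with tsO45 VSV-G-GFP using FuGene 6 and held at 40 °C for 20 h to arrest VSV-G in the ER. They were treated with compound (30 µM working) or DMSO for 1 h, then moved to 20 °C for 2 h with cycloheximide. VSV-G entry into the Golgi was judged by fluorescence microscopy against the Golgi marker.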

[16] = test system: NRK; experiment: Golgi-disturbing activity in golgi apparatus of rat NRK cells assessed as microtubule depolymerization-associated golgi fragmentation at 30 uM after 60 mins by Hoechst 3342 staining-based immunofluorescence microscopy; type: functional, cell-based; outline: as §1

Row | Compound | Activity [4] | Activity [5] | Activity [6] | further results
1 | C=C([C@H]1[C@H]2CC(=O)O[C@H]2O[C@@H]1COC(=O)Cc1cc(=O)oc2cc(N(C)C)ccc12)[C@H]1CC[C@H]2C(C)(C)CCC[C@]12C | – | – | – | Activity [1]: Active; Drug uptake [2]: Active
2 | COc1ccc(C(=O)O[C@H]2CC[C@H]3C(C)(C)CCC[C@]23C)c(OC)c1 | Active | – | – | Activity [3]: Active
3 | C=C([C@H]1[C@H]2CC(=O)O[C@H]2O[C@@H]1C(C)=O)C(C)(C)C | inactive | inactive | inactive | –
4 | C[C@H]1CCC/C=C/[C@@H]2C[C@H](O)C[C@H]2[C@H](O)/C=C/C(=O)O1 | – | – | – | Activity [7]: Active
5 | C=C1CCC[C@H]2[C@](C)(CC3=C(O)C(=O)C=C(OC)C3=O)[C@@H](C)CC[C@]12C | – | – | – | Activity [8]: inactive; Activity [9]: Active; Activity [10]: Active; Activity [1]: Active
6 | CC(=O)O[C@H]1O[C@@H]2OC(=O)C[C@@H]2[C@H]1OCc1ccccc1 | inactive | inactive | inactive | –
7 | CC(=O)[C@H]1O[C@@H]2OC(=O)C[C@@H]2[C@H]1OCc1ccccc1 | inactive | inactive | inactive | –
8 | C=C([C@H]1[C@H]2CC(=O)O[C@H]2O[C@@H]1C(C)=O)[C@H]1CC[C@H]2C(C)(C)CCC[C@]12C | Active | Active | – | –
9 | CN(C)c1ccc2c(CC(=O)NCC#Cc3cc(C(=O)O[C@H]4CC[C@H]5C(C)(C)CCC[C@]45C)c(OCC4CC4)cc3OCC3CC3)cc(=O)oc2c1 | – | – | – | Activity [3]: Active; Activity [11]: Active; Drug uptake [2]: Active
10 | C=C([C@H]1[C@H]2CC(=O)O[C@H]2O[C@@H]1CO)[C@H]1CC[C@H]2C(C)(C)CCC[C@]12C | Active | Active | – | –
11 | C=C([C@@H]1[C@@H](OC(C)=O)O[C@@H]2OC(=O)C[C@@H]21)C(C)(C)C | inactive | inactive | inactive | –
12 | C=C([C@@H]1[C@@H](OC(C)=O)O[C@@H]2OC(=O)C[C@@H]21)[C@H]1CC[C@H]2C(C)(C)CCC[C@]12C | – | – | – | Activity [12]: Active; Activity [8]: Active; Activity [13]: Active; Activity [14]: Active; Activity [15]: inactive
13 | CC1(C)CCC[C@]2(C)[C@@H](OC(=O)c3ccc(OCC4CC4)cc3OCC3CC3)CC[C@@H]12 | – | – | Active | Activity [3]: Active
14 | COC(=O)Nc1nc2cc(C(=O)c3cccs3)ccc2[nH]1 | – | – | – | Activity [16]: Active

Reference: ChEMBL document CHEMBL1157652, “Chemical biology studies on norrisolide” (Bioorg Med Chem, 2010)
